Laboratory results reported in ChEMBL document CHEMBL1649062, “Integration of lead optimization with crystallography for a membrane-bound ion channel target: discovery of a new class of AMPA receptor positive allosteric modulators” (J Med Chem, 2011).
Converted amounts (≈) assume the structure as drawn. The source made the active and inactive calls. The calls are words filed in the database; no cut-off is given here.

How the values were obtained:
[1] = Volume of distribution at steady state in cynomolgus monkey at 0.25 mg/kg, iv and 1 mg/kg, po; format: ADME, organism-based, Macaca fascicularis; details: in vivo, read-out: Vdss
How it was run: (§1)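 Male animals, n = 3 per species, given single iv and oral doses: Sprague-Dawley rat 2.5 iv / 3 po mg/kg; beagle dog 0.25 / 0.5; Göttingen minipig 0.5 / 1; cynomolgus monkey 0.25 / 1. Blood sampled; Vss from iv; bioavailability and Vss as mean [range]; Tmax as median [range].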

[2] = target: Glutamate receptor 2 (Rattus norvegicus) (UniProt P19491); assay: Allosteric modulation of GluA2 receptor flip isoform in rat hippocampal neuron at 10 nM by whole cell patch-clamp electrophysiology; details: Hippocampus
Chain of Glutamate receptor 2 (Rattus norvegicus) (P19491 whole entry, canonical isoform): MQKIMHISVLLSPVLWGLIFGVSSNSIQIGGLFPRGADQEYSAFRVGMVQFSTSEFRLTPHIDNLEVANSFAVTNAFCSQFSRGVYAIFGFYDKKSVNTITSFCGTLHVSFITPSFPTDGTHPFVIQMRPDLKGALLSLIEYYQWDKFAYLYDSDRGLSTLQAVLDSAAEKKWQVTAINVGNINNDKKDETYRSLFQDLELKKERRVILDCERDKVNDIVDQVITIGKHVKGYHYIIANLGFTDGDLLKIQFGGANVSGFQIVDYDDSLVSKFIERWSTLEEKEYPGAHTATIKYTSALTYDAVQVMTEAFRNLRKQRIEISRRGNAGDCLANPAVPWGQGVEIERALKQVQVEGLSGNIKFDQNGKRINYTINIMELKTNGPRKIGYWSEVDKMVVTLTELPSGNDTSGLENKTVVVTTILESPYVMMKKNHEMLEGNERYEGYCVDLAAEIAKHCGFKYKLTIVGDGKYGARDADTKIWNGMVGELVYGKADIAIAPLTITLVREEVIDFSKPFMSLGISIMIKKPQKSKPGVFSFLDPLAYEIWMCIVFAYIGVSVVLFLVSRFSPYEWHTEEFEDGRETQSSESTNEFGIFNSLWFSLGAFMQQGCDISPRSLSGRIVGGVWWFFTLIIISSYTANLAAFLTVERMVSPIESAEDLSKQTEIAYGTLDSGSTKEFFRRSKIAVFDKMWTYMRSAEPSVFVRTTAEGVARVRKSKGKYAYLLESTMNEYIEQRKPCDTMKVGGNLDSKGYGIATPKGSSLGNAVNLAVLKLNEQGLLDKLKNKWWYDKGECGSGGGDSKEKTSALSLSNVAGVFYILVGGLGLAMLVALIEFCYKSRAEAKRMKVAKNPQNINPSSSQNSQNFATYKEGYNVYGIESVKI
How it was run: (§2)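 Rat cultured hippocampal neurons; 30 μM AMPA applied for 2 s, with compound co-applied at 10 nM or 10 μM. Read-out is the increase in charge transfer, taken as the area under the current curve.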

Brain [3] = assay: Brain tissue binding in rat at 3 mg/kg, po; format: ADME, organism-based; set-up: dose 3 mg/kg, route oral; details: in vivo
Rattus norvegicus [4] = assay: Cognitive enhancing effect in Lister Hooded rat assessed as reversal of 24 hrs delay-induced cognitive deficit at 0.3 mg/kg, ip by novel object recognition test
[5] = Half life in Swiss Beagle dog at 0.5 mg/kg, po; format: ADME, organism-based, Canis lupus familiaris; set-up: dose 0.5 mg/kg, route oral; details: in vivo
[6] = Tmax in Gottingen minipig at 1 mg/kg, po; format: ADME, organism-based, Sus scrofa; set-up: dose 1 mg/kg, route oral; details: pig, in vivo; how it was run: as §1
[7] = Cmax in Gottingen minipig at 1 mg/kg, po; format: ADME, organism-based, Sus scrofa; set-up: dose 1 mg/kg, route oral; details: pig, in vivo
Sus scrofa = assay: Hepatic blood flow in Gottingen minipig at 0.5 mg/kg, iv and 1 mg/kg, po; format: ADME, organism-based, Liver; details: pig, in vivo
How it was run: (§3)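 Male animals, n = 3 per species, given single iv and oral doses. Values are mean and range. Blood clearance is also expressed as % of liver blood flow, taken as (mL/min)/kg: rat 85, dog 31, minipig 30, cynomolgus monkey 44.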

[8] = target: Glutamate receptor 2 (Rattus norvegicus) (UniProt P19491); assay: Allosteric modulation of GluA2 receptor flip isoform in rat hippocampal neuron at 10 uM by whole cell patch-clamp electrophysiology; format: tissue-based; details: Hippocampus; how it was run: as §2
[9] = Distribution coefficient, log D of the compound; format: physicochemical; details: octanol/water
[10] = Half life in cynomolgus monkey at 0.25 mg/kg, iv; format: ADME, organism-based, Macaca fascicularis; set-up: dose 0.25 mg/kg, route intravenous; details: in vivo; how it was run: as §3
in vivo [11] = details: Sprague-Dawley, rat, po, 3 mg/kg
[12] = AUC ( 0 to t) in rat at 3 mg/kg, po; format: ADME, organism-based, Plasma; set-up: dose 3 mg/kg, route oral; details: plasma
Glutamate receptor 2 [13] = target: T1, Glutamate receptor 2 (Homo sapiens, UniProt P42262); assay: Allosteric modulation of human recombinant GluA2 receptor flip isoform expressed in HEK293 cells assessed as potentiation of glutamate-induced calcium influx by Fluo-4/FLIPR method; format: cell-based
T1 sequence (P42262 whole entry, canonical isoform): as the sequence (P19491 whole entry, canonical isoform) above, with T191M, A291T, G764R, P852A counted along it
How it was run: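 Stable GluA2 flip (unedited) cell line grown in DMEM/F12 with 10% FBS and seeded to confluence 2-3 days before use. Cells washed in HEPES buffer (pH 7.3) and loaded with 2 μM Fluo-4 AM for 60 min at room temperature. On FLIPR, compound was added 5 min before 100 μM glutamate. pEC50 and asymptotic maximum are relative to the maximal response to cyclothiazide, n ≥ 3.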

[14] = Half life in Swiss Beagle dog at 0.25 mg/kg, iv; format: ADME, organism-based, Canis lupus familiaris; set-up: dose 0.25 mg/kg, route intravenous; details: in vivo; how it was run: as §3
[15] = Volume of distribution at steady state in Sprague-Dawley rat at 2.5 mg/kg, iv and 3 mg/kg, po; format: ADME, organism-based; details: in vivo, read-out: Vdss; how it was run: as §1
[16] = Half life in Gottingen minipig at 0.5 mg/kg, iv; format: ADME, organism-based, Sus scrofa; set-up: dose 0.5 mg/kg, route intravenous; details: pig, in vivo; how it was run: as §3
[17] = Half life in Gottingen minipig at 1 mg/kg, po; format: ADME, organism-based, Sus scrofa; set-up: dose 1 mg/kg, route oral; details: pig, in vivo
[18] = Cmax in Sprague-Dawley rat at 3 mg/kg, po; format: ADME, organism-based; set-up: dose 3 mg/kg, route oral; details: in vivo
Rattus norvegicus [19] = assay: Cognitive enhancing effect in Lister Hooded rat assessed as reversal of 24 hrs delay-induced cognitive deficit at 1 mg/kg, ip by novel object recognition test
[20] = Oral bioavailability in Swiss Beagle dog at 0.5 mg/kg; format: ADME, organism-based, Canis lupus familiaris; details: in vivo; how it was run: as §1
[21] = Tmax in cynomolgus monkey at 1 mg/kg, po; format: ADME, organism-based, Macaca fascicularis; set-up: dose 1 mg/kg, route oral; details: in vivo; how it was run: as §1
[22] = Plasma protein binding in rat at 3 mg/kg, po; format: ADME, organism-based; set-up: dose 3 mg/kg, route oral; details: read-out: PPB (converted)
Glutamate receptor 2 [23] = target: T1, Glutamate receptor 2; assay: Allosteric modulation of human recombinant GluA2 receptor flip isoform expressed in HEK293 cells at 100 nM by whole cell patch-clamp electrophysiology; format: cell-based
How it was run: (§4)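 Perforated-patch (amphotericin B) voltage clamp of HEK293 cells stably expressing human GluA2 flip (unedited) homotetramers, held at -60 mV. Extracellular solution in mM: 140 NaCl, 2 KCl, 1 MgCl2, 2 CaCl2, 12 HEPES, 10 D-glucose, pH 7.35. Currents evoked by 1 mM glutamate; compound at 100 nM or 10 μM. Read-out is percent increase in charge transfer (area under curve).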

[24] = Clearance in Sprague-Dawley rat at 2.5 mg/kg, iv and 3 mg/kg, po; format: ADME, organism-based; details: in vivo; how it was run: as §3
[25] = Cmax in Swiss Beagle dog at 0.5 mg/kg, po; format: ADME, organism-based, Canis lupus familiaris; set-up: dose 0.5 mg/kg, route oral; details: in vivo
[26] = Intrinsic clearance in cryopreserved dog hepatocytes assessed per gram of tissue; format: ADME, cell-based, Canis lupus familiaris, Liver, Hepatocyte
How it was run: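 Cryopreserved hepatocytes at 70 000 cells/mL; intrinsic clearance expressed per gram of liver; single determination (human also n = 3).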

Brain [27] = assay: Drug level in Lister Hooded rat assessed per gram of tissue at 1 mg/kg, ip; format: ADME, organism-based; set-up: dose 1 mg/kg, route intraperitoneal; details: in vivo
How it was run: (§5)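 Male Lister Hooded rats (n = 9-12/group) tested for reversal of a 24 h delay-induced deficit in novel object recognition. Significant doses flagged. Brain concentrations measured in the study animals at the end of the test.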

Glutamate receptor 2 [28] = target: T1, Glutamate receptor 2; assay: Allosteric modulation of human recombinant GluA2 receptor flip isoform expressed in HEK293 cells at 10 uM by whole cell patch-clamp electrophysiology; format: cell-based; how it was run: as §4
[29] = Clearance in Gottingen minipig at 0.5 mg/kg, iv and 1 mg/kg, po; format: ADME, organism-based, Sus scrofa; details: pig, in vivo; how it was run: as §3
[30] = Clearance in cynomolgus monkey at 0.25 mg/kg, iv and 1 mg/kg, po; format: ADME, organism-based, Macaca fascicularis; details: in vivo; how it was run: as §3
in vivo [31] = details: rat, brain and blood, po, 3 mg/kg
[32] = Oral bioavailability in cynomolgus monkey at 1 mg/kg; format: ADME, organism-based, Macaca fascicularis; details: in vivo; how it was run: as §1
[33] = Volume of distribution at steady state in Gottingen minipig at 0.5 mg/kg, iv and 1 mg/kg, po; format: ADME, organism-based, Sus scrofa; details: pig, in vivo, read-out: Vdss; how it was run: as §1
Brain [34] = assay: Drug level in Lister Hooded rat assessed per gram of tissue at 0.1 mg/kg, ip; format: ADME, organism-based; set-up: dose 0.1 mg/kg, route intraperitoneal; details: in vivo; how it was run: as §5
[35] = Volume of distribution at steady state in Swiss Beagle dog at 0.25 mg/kg, iv and 0.5 mg/kg, po; format: ADME, organism-based, Canis lupus familiaris; details: in vivo, read-out: Vdss; how it was run: as §1
[36] = Half life in cynomolgus monkey at 1 mg/kg, po; format: ADME, organism-based, Macaca fascicularis; set-up: dose 1 mg/kg, route oral; details: in vivo
Rattus norvegicus [37] = assay: Hepatic blood flow in Sprague-Dawley rat at 2.5 mg/kg, iv and 3 mg/kg, po; format: ADME, organism-based, Liver; details: in vivo; how it was run: as §3
[38] = Intrinsic clearance in cryopreserved rhesus monkey hepatocytes assessed per gram of tissue; format: ADME, Macaca mulatta, Liver, Hepatocyte
[39] = Kinetic solubility of the compound in phosphate buffered saline of pH 7.4; format: physicochemical
How it was run: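 Kinetic solubility: 10 mM DMSO stock, 5 μL diluted to 100 μL with pH 7.4 phosphate-buffered saline, equilibrated 1 h at room temperature, filtered, filtrate quantified by calibrated flow-injection chemiluminescent nitrogen detection.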

For `O=C(c1ccc(-n2nc(C(F)(F)F)c3c2CCCC3)cc1)N1CCCC1`, the Vd [1] was 1.6 L/kg, the Activity [2] was 37% and the “Brain tissue binding (% bound)” value (Brain [3]) was 99.4%. The Activity (Rattus norvegicus [4]) was “Active”, the half-life [5] was 0.9 h and the Tmax [6] was 0.5 h. For the same molecule, the Cmax [7] was 29 ng/mL, the QH (Sus scrofa) was 77% and the Activity [8] was 62%. For the same molecule, the logD [9] was 3, the half-life [10] was 0.5 h and the bioavailability (in vivo [11]) was 54%. It also gave an AUC(0-t) [12] of 472 ng·h/mL, an EC50 (Glutamate receptor 2 [13]) of 10 µM and a half-life [14] of 1.3 h. The Vd [15] was 4.8 L/kg, the half-life [16] was 1.6 h and the half-life [17] was 4.5 h. The Cmax [18] was 245 ng/mL, the Activity (Rattus norvegicus [19]) was “Active” and the bioavailability [20] was 12%. The Tmax [21] was 1 h, the fraction unbound [22] was 0.01 and the Activity (Glutamate receptor 2 [23]) was 21%. The clearance [24] was 40 mL/min/kg, the Cmax [25] was 14 ng/mL and the CL [26] was 2.6 mL/min/g. It also gave a Drug uptake (Brain [27]) of 97 ng/g, an Activity (Glutamate receptor 2 [28]) of 600% and a clearance [29] of 23 mL/min/kg. The clearance [30] was 38 mL/min/kg, the Kp (in vivo [31]) was 1.5 and the bioavailability [32] was 2%. For the same molecule, the Vd [33] was 3.2 L/kg, the Drug uptake (Brain [34]) was 9 ng/g and the Vd [35] was 3.4 L/kg. For the same molecule, the half-life [36] was 1.4 h, the QH (Rattus norvegicus [37]) was 47% and the CL [38] was greater than 50 mL/min/g. The solubility kinetic [39] was 133 µg/mL (≈ 366 µM).
